Test results: ChEMBL document CHEMBL1141957, “Screening of electrophilic compounds yields an aziridinyl peptide as new active-site directed SARS-CoV main protease inhibitor” (Bioorg Med Chem Lett, 2005)

Key:
[1] = target: Replicase polyprotein 1a (Severe acute respiratory syndrome-related coronavirus) (UniProt P0C6U8); test: Inhibition of Mpro in SARS-CoV at 100 uM in FRET-based assay
Procedure, shortened: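 Fluorimetric read-out: SARS-CoV Mpro cleavage of a FRET-pair-labeled peptide substrate. Percent inhibition reported as the mean of at least 2 independent assays.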

[2] = target: Replicase polyprotein 1a (Severe acute respiratory syndrome-related coronavirus) (UniProt P0C6U8); test: Inhibition of Mpro in SARS-CoV at 100uM
[3] = target: Replicase polyprotein 1a (Severe acute respiratory syndrome-related coronavirus) (UniProt P0C6U8); test: Inhibition of Mpro in SARS-CoV at 100 uM in HPLC assay
Procathepsin L = Procathepsin L (Homo sapiens, UniProt P07711); test: Inhibitory activity against cathepsin L
Sequence of Procathepsin L (P07711 whole entry): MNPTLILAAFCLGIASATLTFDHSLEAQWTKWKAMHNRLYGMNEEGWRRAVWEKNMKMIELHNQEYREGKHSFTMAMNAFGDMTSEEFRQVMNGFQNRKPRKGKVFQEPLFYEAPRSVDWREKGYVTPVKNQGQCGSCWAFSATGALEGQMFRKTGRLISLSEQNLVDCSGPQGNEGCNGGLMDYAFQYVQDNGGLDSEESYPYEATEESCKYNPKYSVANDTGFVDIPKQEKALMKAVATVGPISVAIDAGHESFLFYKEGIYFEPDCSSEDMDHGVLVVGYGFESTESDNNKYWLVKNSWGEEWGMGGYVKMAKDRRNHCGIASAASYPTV

| Structure (SMILES) | inhibition [1] [%] | inhibition [2] [%] | other results |
| --- | --- | --- | --- |
| CCOC(=O)C1OC1C(=O)N[C@@H](Cc1ccccc1)C(=O)OCc1ccccc1 (stereo partly specified) | 22 | – | – |
| COC(=O)C1(C(=O)OC)C(C)N1C(=O)OC(C)(C)C (stereo unspecified) | – | < 10 | – |
| C[C@@H]1O[C@@H]1C(=O)N[C@@H](Cc1ccccc1)C(=O)OCc1ccccc1 | 28 | – | – |
| COC(=O)C1CN1CCCC[C@H](NC(=O)OCc1ccccc1)C(=O)OC (stereo partly specified) | 48 | – | – |
| O=C(N[C@@H](Cc1ccccc1)C(=O)OCc1ccccc1)C1C(c2ccccc2)N1Cc1ccccc1 (stereo partly specified) | 30 | – | – |
| C[C@H]1O[C@H]1C(=O)N[C@@H](Cc1ccccc1)C(=O)OCc1ccccc1 | 15 | – | – |
| CCOC(=O)[C@H]1N[C@@H]1C(=O)N[C@H](C(=O)OCc1ccccc1)[C@@H](C)CC | – | < 10 | – |
| C[C@H]1O[C@H]1C(=O)N[C@H](Cc1ccccc1)C(=O)OCc1ccccc1 | – | < 10 | – |
| CC(C)C[C@@H]1O[C@@H]1[C@H](Cc1ccccc1)NC(=O)OC(C)(C)C | – | < 10 | – |
| C[C@H]1O[C@H]1C(=O)N[C@@H](Cc1ccccc1)C(=O)O | – | < 10 | – |
| COC(=O)C1(C(=O)OC)NC1C (stereo unspecified) | – | < 10 | – |
| CC1C(C(=O)N[C@@H](Cc2ccccc2)C(=O)OCc2ccccc2)N1Cc1ccccc1 (stereo partly specified) | 34 | – | – |
| CCOC(=O)[C@H]1N[C@@H]1C(=O)NCC(=O)NCC(=O)OCc1ccccc1 | 54 | – | inhibition [3]: 75% |
| COC(=O)CN1CC1C(=O)OC (stereo unspecified) | 30 | – | – |
| COC(=O)C1CN1[C@@H](C)C(=O)OC (stereo partly specified) | 39 | – | – |
| CC(C)[C@H](NC(=O)[C@@H]1O[C@@H]1C)C(=O)OCc1ccccc1 | 10 | – | – |
| CCOC(=O)N1C(C)C1(C(=O)OC)C(=O)OC (stereo unspecified) | – | < 10 | – |
| COC(=O)C1CN1[C@@H](CC(C)C)C(=O)OCc1ccccc1 (stereo partly specified) | 34 | – | – |
| COC(=O)C1CN1[C@H](C(=O)OCc1ccccc1)C(C)C (stereo partly specified) | 20 | – | – |

| Structure (SMILES) | inhibition [1] [%] | inhibition [2] [%] | other results |
| --- | --- | --- | --- |
| C[C@H]1O[C@H]1C(=O)O | – | < 10 | – |
| COC(=O)C1CN1[C@@H](CCSC)C(=O)OC (stereo partly specified) | 28 | – | – |
| C[C@H]1[C@@H](C(=O)N[C@@H](Cc2ccccc2)C(=O)OCc2ccccc2)N1Cc1ccccc1 (stereo partly specified) | 24 | – | – |
| COC(=O)[C@H]1N[C@H]1C(=O)OC | – | < 10 | – |
| CCOC(=O)[C@H]1N[C@H]1C(=O)OCC | – | < 10 | – |
| CCOC(=O)[C@H]1[C@H](C(=O)OCC)N1C(=O)[C@@H]1CCCN1C(=O)[C@H](CC(C)C)NC(=O)OC(C)(C)C | 16 | – | – |
| CC(C)[C@H](NC(=O)C1C(c2ccccc2)N1Cc1ccccc1)C(=O)OCc1ccccc1 (stereo partly specified) | 22 | – | – |
| C[C@@H]1O[C@@H]1C(=O)N[C@H](Cc1ccccc1)C(=O)OCc1ccccc1 | – | < 10 | – |
| COC(=O)C1CN1CC(=O)OCc1ccccc1 (stereo unspecified) | 26 | – | – |
| CC[C@H](C)[C@@H](C(=O)OCc1ccccc1)N1CC1C(=O)OC (stereo partly specified) | 30 | – | – |
| COC(=O)C1CN1[C@@H](CC(=O)OCc1ccccc1)C(=O)OCc1ccccc1 (stereo partly specified) | 28 | – | – |
| COC(=O)C1C(c2ccccc2)N1Cc1ccccc1 (stereo unspecified) | – | < 10 | – |
| COC(=O)[C@H]1O[C@H]1C(=O)OC | – | < 10 | – |
| CC(C)(C)OC(=O)N[C@H](C(=O)N1[C@H](C(=O)OCc2ccccc2)[C@H]1C(=O)OCc1ccccc1)N1CCCCC1 | 29 | – | Ki (Procathepsin L): 6.4 µM |
| COC(=O)CN1CC1C(=O)N[C@@H](Cc1ccccc1)C(=O)OC (stereo partly specified) | – | < 10 | – |
| CCOC(=O)C1C(C)N1Cc1ccccc1 (stereo unspecified) | – | < 10 | – |
| C[C@@H]1O[C@@H]1C(=O)N[C@H](Cc1ccccc1)C(=O)O | – | < 10 | – |
| CCOC(=O)[C@H]1[C@H](C(=O)OCC)N1C(=O)[C@@H](NC(=O)OC(C)(C)C)C(C(C)C)N1CCC1 (stereo partly specified) | 16 | – | Ki (Procathepsin L): 4.8 µM |
| COC(=O)C1CN1[C@H](C(=O)OC)C(C)C (stereo partly specified) | 30 | – | – |
